Test system: MS2 coat protein
Experiment: apparent Kd, MS2 coat protein; higher = weaker binding; RNA-MaP array
Procedure, shortened: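 Designs measured on fewer than 10 clusters were excluded from the data. The rest were RNAs transcribed from sequenced DNA templates on an Illumina sequencing chip and incubated at room temperature, with or without input ligand, with fluorescently labeled MS2 coat protein at 1.5 nM to 3 μM for 0.8–1.5 h at the lowest to 10–20 min at the highest concentrations. Apparent Kd is the median of the per-cluster binding-curve fits.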

[1] = designed as: ON switch for flavin mononucleotide, no ligand
[2] = ligand present: flavin mononucleotide, designed as: ON switch for flavin mononucleotide
[3] = designed as: OFF switch for flavin mononucleotide, no ligand
[4] = ligand present: flavin mononucleotide, designed as: OFF switch for flavin mononucleotide
[5] = designed as: OFF switch for tryptophan, no ligand
[6] = ligand present: tryptophan, designed as: OFF switch for tryptophan

Sequence | apparent Kd [3] | apparent Kd [4] | further results
CUGUACCGAAUAGGAUAUGAAAAGAAGGUAAAUUCAGAAGGAUUCAAUUAAUUUACAUGAGGAUCACCCAUGUCUAAGCAAACA | – | – | apparent Kd [1]: 12.2 nM; apparent Kd [2]: 8.39 nM
ACAUGAGGAUCACCCAUGUUAUAGGGCAGGGAACGGAGCAUCUAGGAUAUUGUACACCGGCUACACAAGAAGGAGACCGAAGCU | 15.7 nM | 12.3 nM | –
AGCAAUACAUAAGGAUAUGACAUCCAAGAGGAAUCAGAAGGUAUGCAGGCGACAUGAGGAUCACCCAUGUAAUCAUGAGGCAAU | – | – | apparent Kd [1]: 19.4 nM; apparent Kd [2]: 15.8 nM
UUAAAACUAGGAUAUACAUGAGGAUCACCCAUGUGAACACACAAACAAAGAAAAUAAUGUAGAAGGAGACUAUA | 10.8 nM | 8.87 nM | –
CGAAGACAUGAGGAUCACCCAUGUAAGGAUAUUCAAAGAGCGCACCUGAAUGCCCUAUGAAGAAGGUACCGGGC | 69.9 nM | 52.1 nM | –
UCAAAAUGAUAGAAGGAGGCAAUACUCGCACCUAACAUGAGGAUCACCCAUGUCUGCAGGUUGACCUAGGAUAUAUGCAGUGGA | – | – | apparent Kd [1]: 14.6 nM; apparent Kd [2]: 9.35 nM
ACAUACAUGAGGAUCACCCAUGUGGGAUCUUCCUCUAAAACUAAGGAUAUGUCAGUUGGUUAACUACAGAAGGUAGGUCGGAAC | 313 nM | 306 nM | –
AAUACAGCUACGGCCGCCACUUUAACUUGGUAUGGGUCCUUCACAAACAUGAGGAUCACCCAUGUAAGGACCGGGUAGCCUUGUU | – | – | apparent Kd [5]: 21.1 nM; apparent Kd [6]: 35 nM
CUUGUGUGAGGAUAUUAGACACAAUCCGACAGCGGGAUAGUUAAGAAGGCACAUGAGGAUCACCCAUGUUGAGU | 44.2 nM | 81.2 nM | –
AAUAUAGCAGGAUAUACAGAACACCAAUAGACUUCGUUUAGACAUGAGGAUCACCCAUGUAGAAGGGCUCAGAC | 9.85 nM | 9.18 nM | –
AGAUCGCAAUAAGGAUAUGCACCUAAGACUCAAAGAACUCUUGACAUGAGGAUCACCCAUGUAACGCAGAAGGUAUAUGACUCA | – | – | apparent Kd [1]: 21 nM; apparent Kd [2]: 15.1 nM
GAUGAGUUUAAGGAUAUGGUGCGUUGCUUCUUACCAGAAGGUAAAACAUGAGGAUCACCCAUGUGACGGGUGCC | 177 nM | 103 nM | –
UGAACACUGUGAGGAUAUCCACAUGAGGAUCACCCAUGUUUCCUCAGUGAUGCUAUAGCUUCCACGGAGAAGGCACAUGUAAUC | 31.2 nM | 48.2 nM | –
UUGUCACAUGAGGAUCACCCAUGUAAGAGAUUCCAAGGAUAUAUUAUCGGGUAAAAUGAAAUAGAAGGUGGUCAGA | – | – | apparent Kd [1]: 90.3 nM; apparent Kd [2]: 65.6 nM
AUCGGCAGAAAAGAUACCAGAGUAAUACACAACAUGAGGAUCACCCAUGUACGGACAAUCCUCCCUUGGCAGCUUGUAACAGUAU | – | – | apparent Kd (designed as: ON switch for theophylline, no ligand): 47.8 nM; apparent Kd (ligand present: theophylline, designed as: ON switch for theophylline): 26.9 nM
UCCUAUUCAGGAUAUGCGACACGAAACAUGAGGAUCACCCAUGUCUGGGCACCUCAAAGCGCAGAAGGGAACAACG | 665 nM | 321 nM | –
UCCGGACGUUCGGCCGCCACUAAUUUACAUGAGGAUCACCCAUGUGCCAGUGGUCCGCAGAGUAAUAGGACCGGGAACCUUGGCU | – | – | apparent Kd [5]: 25.9 nM; apparent Kd [6]: 29.2 nM
CCCUCUUUAUAGGAUAUGUAGACCAUGGGACAAACAGAAGGAUAGACAUGAGGAUCACCCAUGUGGGAAAACUU | 31.8 nM | 30.4 nM | –
ACUCAGUGAGGAUAUAUAGACGAGGAAAAGUGGAAACUUGAAUAGAAGGCACAUGAGGAUCACCCAUGUCGACG | 8.5 nM | 10.8 nM | –
AGUGGGUUUCAGGAUAUAAUAUUAUCAACCAUAUUAGAAGGGAAUACAUGAGGAUCACCCAUGUUGAGUAUACG | 11.7 nM | 9.38 nM | –
AAUUGAAACAGAGGUAUAUACGGACAUUACCGAGGACCGGUACGGCCGCCACUCGACCUAAAACAUGAGGAUCACCCAUGUAGCA | – | – | apparent Kd [5]: 13.1 nM; apparent Kd [6]: 13.6 nM
AGUUUUCCUGAGAAGGUGGAGGUCUUUCAUUGCCAAGGAUAUCAGACAACAAUGUAGCCCAAACAUGAGGAUCACCCAUGUCUC | – | – | apparent Kd [1]: 70.7 nM; apparent Kd [2]: 42.1 nM
ACUCAGUCAGGAUAUAGAGCCGCACGAGAUCGUGACUCGAUCUAGAAGGGACAUGAGGAUCACCCAUGUUAAGA | 12.7 nM | 20.8 nM | –
GCGUGACAUGAGGAUCACCCAUGUGGCCUCGGGCUAGGAUAUGCUGAUAUACUCACCACCGCAGAAGGAGCUUCAC | – | – | apparent Kd [1]: 142 nM; apparent Kd [2]: 131 nM
UUACGGGAAGGAUAUCAUUGAAGGUACAUGAGGAUCACCCAUGUCUGAUGCGCAUCGCCGUGAGAAGGUCCUGCUU | 38.2 nM | 14.9 nM | –
CCACCAACAGGAUAUACGCUGAGGUUUUCUAACGGUCAUGUACAUGAGGAUCACCCAUGUAGAAGGGUUGUAGG | 37 nM | 55.6 nM | –
